Laboratory results published in ChEMBL document CHEMBL3593207, “Imidazole clubbed 1,3,4-oxadiazole derivatives as potential antifungal agents” (2015).

Key:
Assay type in all cases: functional
Candida albicans [1] = test: Antifungal activity against Candida albicans ATCC 10261 by broth microdilution assay
Outline: (§1)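 CLSI M27-A3 broth microdilution. Compounds diluted to 1 mg/ml in 1% DMSO. Fluconazole (1 mg/ml) served as positive control, 1% DMSO as vehicle control, with media and culture controls. Triplicate at each concentration, repeated thrice. Inocula came from YPDA stocks subcultured in broth for 48 h at 37 °C.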

Candida tropicalis [2] = test: Antifungal activity against Candida tropicalis ATCC 750 by broth microdilution assay; outline: as §1
Candida albicans [3] = test: Antifungal activity against clinical isolates of Candida albicans 2323 by broth microdilution assay; outline: as §1
Candida albicans [4] = test: Antifungal activity against clinical isolates of Candida albicans 2367 by broth microdilution assay; outline: as §1
Candida albicans [5] = test: Antifungal activity against clinical isolates of Candida albicans 2779 by broth microdilution assay; outline: as §1
Candida tropicalis [6] = test: Antifungal activity against clinical isolates of Candida tropicalis 2029 by broth microdilution assay; outline: as §1
Candida tropicalis [7] = test: Antifungal activity against clinical isolates of Candida tropicalis 2356 by broth microdilution assay; outline: as §1

| MIC (Candida albicans [1]) [µg/mL] | MIC (Candida tropicalis [2]) [µg/mL] | MIC (Candida albicans [3]) [µg/mL] | MIC (Candida albicans [4]) [µg/mL] | MIC (Candida albicans [5]) [µg/mL] | MIC (Candida tropicalis [6]) [µg/mL] | MIC (Candida tropicalis [7]) [µg/mL] | SMILES |
| --- | --- | --- | --- | --- | --- | --- | --- |
| > 1000 | > 1000 | > 1000 | > 1000 | > 1000 | > 1000 | > 1000 | CCc1ccnc(-c2nccn2Cc2nnc(COc3ccc(Cl)cc3)o2)c1 |
| > 1000 | > 1000 | > 1000 | > 1000 | > 1000 | > 1000 | > 1000 | CCc1ccnc(-c2nccn2Cc2nnc(Cc3ccc(C(C)C)cc3)o2)c1 |

More lines, now with the values behind:

| SMILES | MIC (Candida albicans [1]) [µg/mL] | MIC (Candida tropicalis [2]) [µg/mL] | MIC (Candida albicans [3]) [µg/mL] | MIC (Candida albicans [4]) [µg/mL] | MIC (Candida albicans [5]) [µg/mL] | MIC (Candida tropicalis [6]) [µg/mL] | MIC (Candida tropicalis [7]) [µg/mL] |
| --- | --- | --- | --- | --- | --- | --- | --- |
| CCc1ccnc(-c2nccn2Cc2nnc(-c3ccccc3Cl)o2)c1 | > 1000 | > 1000 | > 1000 | > 1000 | > 1000 | > 1000 | > 1000 |
| CCc1ccnc(-c2nccn2Cc2nnc(-c3ccc(Cl)cc3)o2)c1 | > 1000 | > 1000 | > 1000 | > 1000 | > 1000 | > 1000 | > 1000 |
| CCc1ccnc(-c2nccn2Cc2nnc(-c3ccc(Cl)cc3Cl)o2)c1 | > 1000 | > 1000 | > 1000 | > 1000 | > 1000 | > 1000 | > 1000 |
